Results from ChEMBL document CHEMBL1121923, “N2- and C-7 substituted actinomycin D analogues: synthesis, DNA-binding affinity, and biochemical and biological properties. Structure-activity relationship” (J Med Chem, 1981).
≈ marks a conversion by molar mass, not a printed value.

What was measured:
P388 [1] = experiment: Concentration of compound required for 50% inhibition of synthesis of DNA in cultured P388 cells; format: functional; settings: Mus musculus, read-out: ED50 (the source's name)
P388 [2] = experiment: Concentration of compound required for 50% inhibition of synthesis of RNA in cultured P388 cells; format: functional; settings: Mus musculus, read-out: ED50 (the source's name)
P388 [3] = experiment: Concentration required for 50% inhibition of incorporation of labeled uridine by P388 cells for the synthesis of RNA (in vitro); Not determined because of lack of DNA binding; format: functional, cell-based; settings: Mus musculus
P388 [4] = experiment: Concentration required for 50% inhibition of incorporation of labeled thymidine by p388 cells for synthesis of DNA (in vitro); Not determined because of lack of DNA binding; format: functional, cell-based; settings: Mus musculus
CCRF-CEM = experiment: In vitro antitumor activity against human lymphoblastic leukemia cells.; format: functional
Summary of the method: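 Human lymphoblastic leukemia CCRF-CEM cells grown in suspension culture; growth inhibition in vitro; ID50 (ng/mL) reported as the 50% inhibitory dose.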

Calf thymus DNA [5] = experiment: Apparent number of binding sites per base pairs in DNA; Not measurable; format: nucleic-acid assay; settings: Bos taurus
Summary of the method: (§1)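 Calf thymus DNA; spectral titration; binding isotherms in 0.01 M phosphate buffer, pH 7.0, 20 °C; Kapp (per base pair) and Bapp (drug binding sites per base pair) taken from Scatchard plot.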

Calf thymus DNA [6] = experiment: Apparent binding constant against calf thymus DNA-drug complex; Not measurable; format: nucleic-acid assay; settings: Bos taurus; summary of the method: as §1
P388 [7] = experiment: Concentration required for 50% inhibition of incorporation of labeled uridine by P388 cells for the synthesis of RNA (in vitro); e indicates values are high and variable; format: functional, cell-based; settings: Mus musculus
P388 [8] = experiment: Concentration required for 50% inhibition of incorporation of labeled thymidine by p388 cells for synthesis of DNA (in vitro); e indicates values are high and variable; format: functional, cell-based; settings: Mus musculus
P388 [9] = experiment: Percent of increased life span of P388 cells implanted CDF1 male mice; format: functional; settings: Mus musculus
Summary of the method: (§2)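 CDF1 male mice, groups of seven, given 10^6 P388 cells ip on day 0; drug ip in 5% DMSO–saline on days 1, 5 and 9; controls received vehicle; range of doses tested, optimal nontoxic dose listed; median survival time; %ILS = (treated − control)/control × 100; average of two or more experiments.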

P388 [10] = experiment: Median survival time of the P388 cells implanted CDF1 male mice in vivo; format: functional; settings: Mus musculus; summary of the method: as §2
P388 [11] = experiment: Optimal dose for antitumor activity was measured in P388 cells of CDF1 male mice in vivo; format: functional; settings: Mus musculus; summary of the method: as §2
Calf thymus DNA [12] = experiment: Apparent number of binding sites per base pairs in DNA; d indicates solubility too low for determination; format: nucleic-acid assay; settings: Bos taurus
Summary of the method: (§3)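 Calf thymus DNA; apparent binding constant and apparent number of drug binding sites per base pair, taken from a Scatchard plot of binding isotherms obtained by spectral titration. Run in 0.01 M phosphate buffer, pH 7.0, at 20 °C.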

Calf thymus DNA [13] = experiment: Apparent binding constant against calf thymus DNA-drug complex; d indicates solubility too low for determination; format: nucleic-acid assay; settings: Bos taurus; summary of the method: as §3
P388 [14] = experiment: Concentration of compound required for 50% inhibition of incorporation of labeled uridine by P388 cells for the synthesis of RNA (in vitro); Solubility too low; format: functional, cell-based; settings: Mus musculus
P388 [15] = experiment: Concentration of compound required for 50% inhibition of incorporation of labeled thymidine by p388 cells for synthesis of DNA (in vitro); Solubility too low; format: functional, cell-based; settings: Mus musculus

`Cc1c2oc3c(C)c(O)c(N)c(C(=O)N[C@@H]4C(=O)N[C@H](C(C)C)C(=O)N5CCC[C@H]5C(=O)N(C)CC(=O)N(C)[C@@H](C(C)C)C(=O)O[C@@H]4C)c3nc-2c(C(=O)N[C@@H]2C(=O)N[C@H](C(C)C)C(=O)N3CCC[C@H]3C(=O)N(C)CC(=O)N(C)[C@@H](C(C)C)C(=O)O[C@@H]2C)c/c1=N/Cc1ccc(Cl)c(Cl)c1` gave an EC50 (P388 [1]) of 418 nM and an EC50 (P388 [2]) of 96 nM.

`CCCCCCCCCNc1c(C(=O)N[C@H]2C(=O)N[C@@H](C(C)C)C(=O)N3CCC[C@H]3C(=O)N(C)CC(=O)N(C)[C@H](C(C)C)C(=O)O[C@H]2C)c2nc3c(C(=O)N[C@@H]4C(=O)N[C@H](C(C)C)C(=O)N5CCC[C@@H]5C(=O)N(C)CC(=O)N(C)[C@@H](C(C)C)C(=O)O[C@@H]4C)ccc(C)c3oc-2c(C)c1=O` was tested, and the ED50 (P388 [3]) was “Not measurable” and the ED50 (P388 [4]) was “Not measurable”.

For `Cc1c2oc3c(C)ccc(C(=O)N[C@@H]4C(=O)N[C@H](C(C)C)C(=O)N5CCC[C@@H]5C(=O)N(C)CC(=O)N(C)[C@@H](C(C)C)C(=O)O[C@@H]4C)c3nc-2c(C(=O)N[C@H]2C(=O)N[C@@H](C(C)C)C(=O)N3CCC[C@H]3C(=O)N(C)CC(=O)N(C)[C@H](C(C)C)C(=O)O[C@H]2C)c(NCCCCCCCCN)c1=O`, the ED50 (P388 [3]) was “Not measurable” and the ED50 (P388 [4]) was “Not measurable”.

For `Cc1c2oc3c(C)c(OC(=O)Cc4ccc(Cl)c(Cl)c4)cc(C(=O)N[C@@H]4C(=O)N[C@H](C(C)C)C(=O)N5CCC[C@@H]5C(=O)N(C)CC(=O)N(C)[C@@H](C(C)C)C(=O)O[C@@H]4C)c3nc-2c(C(=O)N[C@H]2C(=O)N[C@@H](C(C)C)C(=O)N3CCC[C@H]3C(=O)N(C)CC(=O)N(C)[C@H](C(C)C)C(=O)O[C@H]2C)c(N)c1=O`, the ID50 (CCRF-CEM) was 0.65 µg/mL (≈ 0.446 µM), the Bapp (Calf thymus DNA [5]) was “Not measurable” and the K app (Calf thymus DNA [6]) was “Not measurable”. The ED50 (P388 [7]) was “High and variable values”, the ED50 (P388 [8]) was “High and variable values” and the ILS (P388 [9]) was 100%. For the same compound, the MST (P388 [10]) was 21 days and the Optimal dose (P388 [11]) was 0.5 mg/kg.

With `CCCCCCCCCCCNc1c(C(=O)N[C@H]2C(=O)N[C@@H](C(C)C)C(=O)N3CCC[C@H]3C(=O)N(C)CC(=O)N(C)[C@H](C(C)C)C(=O)O[C@H]2C)c2nc3c(C(=O)N[C@@H]4C(=O)N[C@H](C(C)C)C(=O)N5CCC[C@@H]5C(=O)N(C)CC(=O)N(C)[C@@H](C(C)C)C(=O)O[C@@H]4C)ccc(C)c3oc-2c(C)c1=O` the ED50 (P388 [3]) was “Not measurable” and the ED50 (P388 [4]) was “Not measurable”.

In the case of `CCCCCCNc1c(C(=O)N[C@H]2C(=O)N[C@@H](C(C)C)C(=O)N3CCC[C@H]3C(=O)N(C)CC(=O)N(C)[C@H](C(C)C)C(=O)O[C@H]2C)c2nc3c(C(=O)N[C@@H]4C(=O)N[C@H](C(C)C)C(=O)N5CCC[C@@H]5C(=O)N(C)CC(=O)N(C)[C@@H](C(C)C)C(=O)O[C@@H]4C)ccc(C)c3oc-2c(C)c1=O`, the ED50 (P388 [3]) is reported as “Not measurable” and the ED50 (P388 [4]) is reported as “Not measurable”.

For `CCCCCCCCC/N=c1/cc(C(=O)N[C@@H]2C(=O)N[C@H](C(C)C)C(=O)N3CCC[C@@H]3C(=O)N(C)CC(=O)N(C)[C@@H](C(C)C)C(=O)O[C@@H]2C)c2nc3c(C(=O)N[C@H]4C(=O)N[C@@H](C(C)C)C(=O)N5CCC[C@H]5C(=O)N(C)CC(=O)N(C)[C@H](C(C)C)C(=O)O[C@H]4C)c(N)c(O)c(C)c3oc-2c1C`, the Bapp (Calf thymus DNA [12]) was “Not measurable”, the K app (Calf thymus DNA [13]) was “Not measurable” and the ED50 (P388 [14]) was “Solubility too low”. For the same compound, the ED50 (P388 [15]) was “Solubility too low”.

In the case of `CCCCCNc1c(C(=O)N[C@H]2C(=O)N[C@@H](C(C)C)C(=O)N3CCC[C@H]3C(=O)N(C)CC(=O)N(C)[C@H](C(C)C)C(=O)O[C@H]2C)c2nc3c(C(=O)N[C@@H]4C(=O)N[C@H](C(C)C)C(=O)N5CCC[C@@H]5C(=O)N(C)CC(=O)N(C)[C@@H](C(C)C)C(=O)O[C@@H]4C)ccc(C)c3oc-2c(C)c1=O`, the ED50 (P388 [3]) is reported as “Not measurable” and the ED50 (P388 [4]) is reported as “Not measurable”.
